Experimental findings from ChEMBL document CHEMBL4229461 (Bioorg Med Chem, 2018) are described below.

Structures are written as SMILES. Calls of active or inactive are those of the source. The rule behind the calls is not given here.

Data set [1] addresses T1, Amyloid-beta precursor protein (Homo sapiens, UniProt P05067). The data set can be described thus: Disruption of recombinant human amyloid beta (1 to 40) fibrils after 24 hrs by ThT fluorescence assay.
The target of data set [2] is T1, Amyloid-beta precursor protein. The data set can be described thus: Disruption of recombinant human amyloid beta (1 to 40) fibrils at 10 uM after 24 hrs by atomic force microscopic method. The essentials: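 10 μM Aβ1-40 fibrils plus 10 μM compound, incubated 24 h at 37 °C. Spread on fresh mica, adsorbed 5 min, water-washed, dried under nitrogen, imaged by AFM. No smoothing or noise reduction applied.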

The target is the same in data set [3]. The data set can be described thus: Disruption of recombinant human amyloid beta (1 to 40) fibrils at 10 uM after 24 hrs by ThT fluorescence assay relative to control. The essentials: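 Aβ1-40 fibrils (10 μM in 150 mM MOPS, pH 6.9) incubated 24 h at 37 °C with compound at 10 μM. ThT added to 20 μM, 1 h at 37 °C in the dark, excitation 440 nm, emission 485 nm. Intensity normalized to fibrils alone. Triplicate, mean ± SD. Intrinsic compound fluorescence measured without peptide.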

In data set [4] the test system is HT-22. The data set can be described thus: Cytotoxicity against mouse HT22 cells assessed as reduction in cell viability at 5 uM after 24 hrs by MTT assay. The data set is classed as cell-based. The following applies: ht-22, 24 h. The method in brief: (§1)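 HT-22 cells (5 × 10^3 per well) plated, then treated the next day for 24 h with compound in complete medium (1–25 μM range; 10 mM DMSO stock, final DMSO 0.025%; DMSO as negative control). MTT at 0.5 mg/mL final, 2 h, 37 °C; formazan solubilized, A570 read. Mean of at least three independent experiments ± SD.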
For orientation: Tetrazolium assays rely on reduction of a dye to a coloured formazan, in cell work by metabolically active cells.

Data set [5] concerns HT-22. The data set can be described thus: Cytoprotection against glutamate-induced excitotoxicity in mouse HT22 cells assessed as increase in cell viability at 1 uM after 24 hrs by optical microscopic assay. The data set is classed as functional, cell-based. The method in brief: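 Cells co-treated 24 h with 2 mM glutamate plus compound at 1 μM. Viable cells judged from optical microscope images.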

For data set [6], the system named is HT-22. The data set can be described thus: Cytoprotection against glutamate-induced apoptosis in mouse HT22 cells assessed as decrease in Bax/Bcl2 ratio at 1 uM after 24 hrs by RT-PCR method. The data set is classed as functional, cell-based. The method in brief:
(§2)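 HT-22 mouse hippocampal cells grown in high-glucose DMEM with 10% heat-inactivated FBS at 37 °C, 5% CO2. Compound (1 μM; DMSO stock, final DMSO 0.025%) added together with 2 mM glutamate for 24 h. Transcripts measured by qRT-PCR. iNOS or Bax/Bcl-2 ratio reported as fold change vs untreated control (set at 1) by the ΔΔCt method.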

The test system of data set [7] is HT-22. The data set can be described thus: Cytoprotection against glutamate-induced oxidative stress in mouse HT22 cells assessed as decrease in iNOS mRNA level at 1 uM after 24 hrs by RT-PCR method. Type of data set: functional, cell-based. The essentials: as §2
Data set [8] concerns HT-22. The data set can be described thus: Cytoprotection against glutamate-induced excitotoxicity in mouse HT22 cells assessed as decrease in glutamate-induced cell cycle arrest at sub-G1 phase at 1 uM after 24 hrs by propidium iodide staining based flow cytometry. Type of data set: functional. The method in brief: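 HT-22 cells (1.5 × 10^5 per well) co-treated 24 h with 2 mM glutamate plus compound at 1 μM, final DMSO 0.025%. Pelleted, PBS-washed, stained 30 min in PI solution (50 μg/mL PI, Triton, Na citrate). DNA content read by flow cytometry and the SubG1 fraction scored. Mean of three independent experiments ± SD.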
Background: Flow cytometry measures light scatter and fluorescence of single cells or particles in a stream.

Data set [9] concerns HT-22. The data set can be described thus: Cytoprotection against glutamate-induced excitotoxicity in mouse HT22 cells assessed as increase in cell proliferation at 1 uM after 24 hrs by MTT assay. Type of data set: functional, cell-based. The essentials: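 HT-22 cells (5 × 10^3 per well) co-treated 24 h at 37 °C with 2 mM glutamate plus compound at 1 μM, final DMSO 0.025%. MTT added to 0.5 mg/mL final for 2 h, formazan dissolved in acidified isopropanol/NP40, A570 read. Proliferation relative to untreated control (100%). Mean of at least three independent experiments ± SD.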

The nature of data set [10]: Cytotoxicity against mouse HT22 cells assessed as reduction in cell viability after 24 hrs by MTT assay. Type of data set: cell-based, HT-22. The essentials: as §1
Data set [11] addresses T1, Amyloid-beta precursor protein. The data set can be described thus: Disruption of recombinant human amyloid beta (1 to 40) fibrils after 2 hrs by ThT fluorescence assay.
For data set [12], the system named is HT-22. The data set can be described thus: Cytotoxicity against mouse HT22 cells assessed as reduction in cell viability at 10 uM after 24 hrs by MTT assay. Type of data set: cell-based. The following applies: ht-22, 24 h. The essentials: as §1

T1 sequence (P05067 whole entry): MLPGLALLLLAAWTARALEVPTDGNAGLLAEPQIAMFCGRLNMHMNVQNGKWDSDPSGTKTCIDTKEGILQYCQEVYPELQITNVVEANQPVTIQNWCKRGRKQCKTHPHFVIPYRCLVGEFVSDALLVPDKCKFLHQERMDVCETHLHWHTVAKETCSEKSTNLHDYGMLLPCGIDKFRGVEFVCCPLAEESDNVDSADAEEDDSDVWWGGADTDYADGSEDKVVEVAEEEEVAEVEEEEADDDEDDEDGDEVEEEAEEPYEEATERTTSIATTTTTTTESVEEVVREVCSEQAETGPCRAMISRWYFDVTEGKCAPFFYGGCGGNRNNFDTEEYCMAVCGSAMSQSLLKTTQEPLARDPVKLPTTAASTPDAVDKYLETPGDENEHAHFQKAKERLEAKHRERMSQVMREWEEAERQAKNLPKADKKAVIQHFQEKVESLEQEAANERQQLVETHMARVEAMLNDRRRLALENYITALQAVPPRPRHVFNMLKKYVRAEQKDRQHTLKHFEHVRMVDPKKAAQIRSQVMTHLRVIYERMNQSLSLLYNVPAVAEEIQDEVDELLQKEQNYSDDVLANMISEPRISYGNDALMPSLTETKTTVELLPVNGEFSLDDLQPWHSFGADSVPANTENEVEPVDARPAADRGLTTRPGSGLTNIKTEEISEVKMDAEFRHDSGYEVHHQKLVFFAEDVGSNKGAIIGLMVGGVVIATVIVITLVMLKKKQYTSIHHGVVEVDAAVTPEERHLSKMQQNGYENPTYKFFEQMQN

`O=C(/C=C(O)/C=C/c1ccccc1)/C=C/c1ccccc1`: the DC50 entry in [1] was “Not Active”. Also, the result in data set [2] was inactive. For the same compound, the outcome in [3] was Active.
With `COc1cc(/C=C/c2cc(/C=C/c3ccc(OC(C)=O)c(OC)c3)[nH]n2)ccc1OC(C)=O`, the DC50 in data set [1] (read-out: DC50) came to 310 nM; in [11], 650 nM. Besides, the Activity result in [4] is “Toxic”; in data set [3], greater than 75%. For the same compound, the outcome in data set [5], in [6], in data set [7], in data set [8] and in [9] was Active. Moreover, in data set [10], the MNTC at 24 h is 1000 nM.
Regarding `COc1cc(/C=C/c2cc(/C=C/c3ccc(O)c(OC)c3)[nH]n2)ccc1O` [CURCUMIN PYRAZOLE], the Activity result is “Dose-dependent effect” in data set [1], greater than 75% in data set [3] and “Dose-dependent effect” in data set [11]. Further, the DC50 in [1] (read-out: DC50) was 1470 nM.
`COc1cccc(/C=C/C(=O)/C=C(O)/C=C/c2cccc(OC)c2)c1`: in data set [1], the DC50 entry is recorded as “Not Active”.
For the compound `COc1cc(/C=C/C(=O)/C(CCCN2C(=O)c3ccccc3C2=O)=C(O)/C=C/c2ccc(O)c(OC)c2)ccc1O`, in [1] (read-out: DC50), the DC50 was found to be 1160 nM. Besides, in data set [3], the Activity was greater than 75%.
Take `C(=C\c1cc(/C=C/c2ccccc2)[nH]n1)/c1ccccc1`: in data set [1], the DC50 entry was “Not Active”. For the same compound, the result in data set [3] was Active.
Regarding `COc1cc(/C=C/C(=O)/C=C(O)/C=C/c2ccc(OC(C)=O)c(OC)c2)ccc1OC(C)=O`, the DC50 was determined as 1950 nM in [1] (read-out: DC50) and 1000 nM in data set [11]. Further, in data set [4], the Activity result is recorded as “Toxic”. Also, the outcome in [5], in data set [6], in [7], in data set [8] and in [9] was Active. Moreover, the MNTC at 24 h in data set [10] is 1000 nM.
With `COc1cc(/C=C/C(=O)CC(=O)/C=C/c2ccc(O)c(OC)c2)ccc1O` [CURCUMIN], the Activity entry in [1] is “Dose-dependent effect”; in [12], “Toxic”; in data set [3], greater than 75%; in data set [11], “Dose-dependent effect”. Besides, the outcome in [5], in data set [6], in [2], in data set [7], in [8] and in data set [9] was Active. Moreover, the MNTC at 24 h in data set [10] stood at 1000 nM.
With `COc1cc(/C=C/c2cc(C)[nH]n2)ccc1O`, the DC50 in data set [1] (read-out: DC50) stood at 38800 nM. For the same compound, in [3], the outcome was Active.
Take `COc1cc(/C=C/C(=O)/C=C(/C)O)ccc1O`: the DC50 entry in data set [1] was “Not Active”. Also, the result in data set [3] was Active.
Take `O=C(/C=C/c1ccccc1)/C(CCCN1C(=O)c2ccccc2C1=O)=C(O)/C=C/c1ccccc1`: the DC50 entry in [1] is on record as “Not Active”. In addition, the outcome in [3] was Active.
